Experimental findings from ChEMBL document CHEMBL3576820, “Discovery of benzimidazole oxazolidinediones as novel and selective nonsteroidal mineralocorticoid receptor antagonists” (ACS Med Chem Lett, 2015) are described below.

Active and inactive are the calls of the source. No cut-off for these calls is given here.

The nature of data set [1]: Plasma clearance in Wistar han rat at 2 mg/kg, po and 1 mg/kg, iv. It is filed as ADME, organism-based. Put shortly: (§1)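 Wistar Han rats. IV dose 1 mg/kg in DMSO/PEG200/water (10:60:30), n=2. Oral dose 2 mg/kg in imwitor/tween (1:1) by gavage, n=3. Values are averages. Derived: F%, plasma clearance, Vdss, terminal half-life and oral AUC normalized to dose.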
Data set [2] in a line: Oral bioavailability in Wistar han rat at 2 mg/kg. It counts as ADME, organism-based. To be noted: in vivo. The essentials: as §1
Data set [3] concerns the target T1, Mineralocorticoid receptor (Homo sapiens) (UniProt P08235).
T1 sequence (whole entry): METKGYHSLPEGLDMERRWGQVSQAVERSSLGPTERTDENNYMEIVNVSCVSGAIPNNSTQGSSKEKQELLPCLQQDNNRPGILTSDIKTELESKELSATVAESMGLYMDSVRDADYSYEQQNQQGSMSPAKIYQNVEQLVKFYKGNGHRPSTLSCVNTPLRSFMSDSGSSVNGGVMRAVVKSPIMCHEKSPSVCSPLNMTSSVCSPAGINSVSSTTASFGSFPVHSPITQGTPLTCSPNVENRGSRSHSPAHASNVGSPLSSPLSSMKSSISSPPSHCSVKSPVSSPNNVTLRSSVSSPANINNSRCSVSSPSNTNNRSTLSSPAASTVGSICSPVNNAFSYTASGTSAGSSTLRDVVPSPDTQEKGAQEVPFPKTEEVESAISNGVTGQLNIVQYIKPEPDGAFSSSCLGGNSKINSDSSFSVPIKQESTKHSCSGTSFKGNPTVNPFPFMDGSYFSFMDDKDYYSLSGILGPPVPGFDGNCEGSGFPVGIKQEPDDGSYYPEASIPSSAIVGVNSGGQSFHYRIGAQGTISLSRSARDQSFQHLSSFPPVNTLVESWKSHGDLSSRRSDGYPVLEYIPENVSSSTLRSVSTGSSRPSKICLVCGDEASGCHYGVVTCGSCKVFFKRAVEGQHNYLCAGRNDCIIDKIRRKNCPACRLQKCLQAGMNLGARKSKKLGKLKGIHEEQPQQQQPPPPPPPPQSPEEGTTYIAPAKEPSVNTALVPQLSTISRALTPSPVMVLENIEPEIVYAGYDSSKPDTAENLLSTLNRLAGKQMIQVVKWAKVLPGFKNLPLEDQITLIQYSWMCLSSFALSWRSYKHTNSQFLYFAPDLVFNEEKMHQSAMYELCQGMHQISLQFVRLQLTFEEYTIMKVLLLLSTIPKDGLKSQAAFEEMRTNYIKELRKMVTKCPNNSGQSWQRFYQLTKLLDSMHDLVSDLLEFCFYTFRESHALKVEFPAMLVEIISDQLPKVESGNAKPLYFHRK
Briefly: Agonist activity at human mineralocorticoid receptor by cell-based assay.

Data set [4] relates to Rattus norvegicus. In words: Dose normalized AUC in Wistar han rat at 2 mg/kg, po. It counts as ADME, organism-based. To be noted: in vivo. Put shortly: as §1
A short description of data set [5]: Volume of distribution at steady state in Wistar han rat at 2 mg/kg, po and 1 mg/kg, iv. It counts as ADME, organism-based. As to conditions: in vivo, read-out: Vdss. The essentials:
as §1

A short description of data set [6]: Fraction unbound in 10% human plasma. To be noted: 10% plasma. It is filed as ADME, cell-free. The essentials: (§2)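 Free fraction measured in the presence of 10% plasma (human or rat), taken as correlating with the free fraction in whole plasma.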
For data set [7], the target named is T2, Mineralocorticoid receptor (Homo sapiens, UniProt P08235).
T2 sequence (P08235 whole entry): T1 sequence (whole entry)
Briefly: Antagonist activity at human mineralocorticoid receptor overexpressed in CHOK1 cells assessed as inhibition of aldosterone-induced protein interaction with coactivator peptide after 6 hrs by luminescence assay. It is filed as cell-based, CHO-K1.

The nature of data set [8]: Plasma protein binding in rat. To be noted: read-out: PPB. It counts as ADME, cell-free.
For data set [9], the target named is T3, Estrogen receptor (Homo sapiens) (UniProt P03372).
T3 sequence (whole entry): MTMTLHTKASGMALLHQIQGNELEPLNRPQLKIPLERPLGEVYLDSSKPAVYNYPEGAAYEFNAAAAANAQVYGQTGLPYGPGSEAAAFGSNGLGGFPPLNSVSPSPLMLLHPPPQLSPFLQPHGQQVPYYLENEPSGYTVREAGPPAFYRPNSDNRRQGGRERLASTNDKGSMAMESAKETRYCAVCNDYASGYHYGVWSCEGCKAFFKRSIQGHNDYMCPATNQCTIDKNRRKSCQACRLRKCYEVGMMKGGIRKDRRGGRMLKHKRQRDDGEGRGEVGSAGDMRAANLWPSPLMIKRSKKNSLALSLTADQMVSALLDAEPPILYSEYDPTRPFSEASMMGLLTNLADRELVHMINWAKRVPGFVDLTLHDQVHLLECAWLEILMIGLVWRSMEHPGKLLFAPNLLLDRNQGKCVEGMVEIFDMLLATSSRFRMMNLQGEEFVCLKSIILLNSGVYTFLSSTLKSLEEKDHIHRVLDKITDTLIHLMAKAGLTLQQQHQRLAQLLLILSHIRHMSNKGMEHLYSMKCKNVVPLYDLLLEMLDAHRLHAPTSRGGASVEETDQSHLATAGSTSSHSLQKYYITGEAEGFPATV
In words: Agonist activity at human estrogen receptor alpha by cell-based assay.

A short description of data set [10]: Fraction unbound in 10% rat plasma. It counts as ADME, cell-free. To be noted: 10% plasma. The essentials: as §2
The nature of data set [11]: Metabolic stability in human liver microsomes assessed as compound remaining at 1 uM after 0.5 hrs. It counts as ADME. As to conditions: read-out: Stability.
Data set [12] can be described thus: Terminal half life in Wistar han rat at 2 mg/kg, po and 1 mg/kg, iv. It counts as ADME, organism-based. To be noted: in vivo, read-out: beta t1/2 (converted). The essentials:
as §1

The target in data set [13] is T4, Progesterone receptor (Homo sapiens) (UniProt P06401).
T4 sequence (whole entry): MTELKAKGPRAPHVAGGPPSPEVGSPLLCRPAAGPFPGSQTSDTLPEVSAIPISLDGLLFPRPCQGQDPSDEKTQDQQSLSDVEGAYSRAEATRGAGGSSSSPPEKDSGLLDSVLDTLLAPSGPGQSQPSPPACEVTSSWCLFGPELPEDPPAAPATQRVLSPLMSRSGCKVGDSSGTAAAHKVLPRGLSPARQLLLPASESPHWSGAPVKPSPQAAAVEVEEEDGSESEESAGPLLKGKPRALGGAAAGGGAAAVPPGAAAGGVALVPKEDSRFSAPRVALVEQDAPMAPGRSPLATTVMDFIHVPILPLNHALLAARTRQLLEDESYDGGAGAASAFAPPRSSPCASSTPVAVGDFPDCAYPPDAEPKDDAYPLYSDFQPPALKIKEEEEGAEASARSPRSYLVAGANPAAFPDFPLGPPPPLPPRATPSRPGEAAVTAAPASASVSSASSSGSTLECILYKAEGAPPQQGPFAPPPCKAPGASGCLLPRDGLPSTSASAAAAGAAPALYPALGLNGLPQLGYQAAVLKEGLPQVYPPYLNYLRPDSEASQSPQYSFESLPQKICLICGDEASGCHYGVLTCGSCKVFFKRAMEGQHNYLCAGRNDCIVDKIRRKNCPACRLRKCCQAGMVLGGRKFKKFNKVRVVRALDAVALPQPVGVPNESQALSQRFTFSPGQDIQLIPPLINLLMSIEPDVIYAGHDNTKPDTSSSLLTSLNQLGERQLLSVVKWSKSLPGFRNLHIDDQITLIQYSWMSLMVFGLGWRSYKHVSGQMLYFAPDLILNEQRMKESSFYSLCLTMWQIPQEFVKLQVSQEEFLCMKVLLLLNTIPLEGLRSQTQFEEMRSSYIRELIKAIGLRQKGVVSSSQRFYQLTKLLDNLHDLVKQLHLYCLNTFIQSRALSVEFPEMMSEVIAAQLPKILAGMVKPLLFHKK
Briefly: Agonist activity at human progesterone receptor beta by cell-based assay.

Data set [14] in a line: Plasma protein binding in human. It is filed as ADME, cell-free. As to conditions: read-out: PPB.
The nature of data set [15]: Metabolic stability in rat liver microsomes assessed as compound remaining at 1 uM after 0.5 hrs. It is filed as ADME. To be noted: read-out: Stability.
In data set [16] the test system is Rattus norvegicus. Briefly: Natriuretic activity in WKY rat at 30 to 100 mg/kg, po measured over 6 hrs. It counts as functional, organism-based.

In [1], `C[C@H](c1ccc(F)cc1)N1C(=O)O[C@](Cc2ccccc2)(c2nc3c(C(F)(F)F)cccc3[nH]2)C1=O` showed a clearance of 23 mL/min/kg. For the same molecule, in [2], the bioavailability was 44%. Further, the outcome in [3], in [9] and in data set [13] was inactive. The AUC/dose in the data set on Rattus norvegicus [4] worked out at 0.067 µM·kg·h/mg. Also, the Vd in data set [5] amounted to 3.4 L/kg. The fraction unbound in data set [6] is 0.002; in data set [8], below 0.01; in [10], 0.005; in [14] it was below 0.01. Moreover, the half-maximal inhibitory concentration (IC50) in data set [7] amounted to 150 nM. Besides, the values for the remaining at 0.5 h, 1 µM in data set [11] and in data set [15] were 77% and 51%, respectively. The half-life in data set [12] was 2.4 h.
Regarding `CC(=O)S[C@@H]1CC2=CC(=O)CC[C@]2(C)[C@H]2CC[C@@]3(C)[C@@H](CC[C@@]34CCC(=O)O4)[C@H]12`, the result in data set [3], in data set [9] and in data set [13] was inactive. Further, the outcome in the data set on Rattus norvegicus [16] was Active.
In the case of `C[C@H](c1ccc(F)cc1)N1C(=O)O[C@](Cc2ccccc2)(c2nc3cc(-c4cccnc4Cl)ccc3[nH]2)C1=O`, the result in data set [3], in data set [9] and in data set [13] was inactive. In addition, in [7], the IC50 was 64 nM. For the same molecule, the remaining at 0.5 h, 1 µM in data set [11] is 64%; in [15], 25%.
Take `C[C@H](c1ccc(F)cc1)N1C(=O)O[C@](Cc2ccccc2)(c2nc3cc(-c4ccncc4)ccc3[nH]2)C1=O`: the result in data set [3], in data set [9] and in data set [13] was inactive. Further, the IC50 in data set [7] was 36 nM. Also, the remaining at 0.5 h, 1 µM in [11] stood at 68%; in [15] it was 23%.
As for `C[C@H](c1ccc(F)cc1)N1C(=O)O[C@](Cc2ccccc2)(c2nc3c(-c4cc[nH]n4)cccc3[nH]2)C1=O`, the result in data set [3], in data set [9] and in [13] was inactive. Besides, the 50% inhibitory concentration (IC50) in [7] is 1600 nM. Also, the remaining at 0.5 h, 1 µM was found to be 25% in data set [11] and 4% in [15].
On to `C[C@H](c1ccc(F)cc1)N1C(=O)O[C@](Cc2ccccc2)(c2nc3cc(-c4cnn(C)c4)ccc3[nH]2)C1=O`, for which the outcome in data set [3], in data set [9] and in data set [13] was inactive. The concentration for half-maximal inhibition (IC50) in data set [7] came to 33 nM. For the same molecule, the results for the remaining at 0.5 h, 1 µM in data set [11] and in data set [15] were 72% and 26%, respectively.
Take `C[C@H](c1ccc(F)cc1)N1C(=O)O[C@](Cc2ccccc2)(c2nc3c(-c4cncnc4)cccc3[nH]2)C1=O`: the outcome in data set [3], in data set [9] and in [13] was inactive. In addition, the IC50 in data set [7] turned out to be 370 nM. Besides, the values for the remaining at 0.5 h, 1 µM in [11] and in [15] were 30% and 19%, respectively.
On to `C[C@H](c1ccc(F)cc1)N1C(=O)O[C@](Cc2ccccc2)(c2nc3c(-c4cccnc4)cccc3[nH]2)C1=O`, for which the outcome in data set [3], in data set [9] and in [13] was inactive. Besides, in data set [7], the 50% inhibitory concentration (IC50) was found to be 170 nM. Moreover, the remaining at 0.5 h, 1 µM in [11] is 38%; in data set [15], 26%.
